From ChEMBL document CHEMBL1142980, “Quinols as novel therapeutic agents. 7.1 Synthesis of antitumor 4-[1-(arylsulfonyl-1H-indol-2-yl)]-4-hydroxycyclohexa-2,5-dien-1-ones by Sonogashira reactions” (J Med Chem, 2007) come the findings set out here.

Test [1] can be described thus: Growth inhibition of NCI60 cells. Conditions: Homo sapiens; for CC50: read-out: LC50 (the source's name). The class given is functional. The essentials: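 Run in the NCI in vitro 60 human cancer cell line panel. Potency is given as mean GI50 and mean LC50 (µM) across the panel. Individual lines with LC50 below 1 µM are reported separately.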
The test system of the next test is HCT-116. In words: Growth inhibition of human HCT116 cells after 72 hrs by MTT assay. In kind it is functional, cell-based. Conditions: HCT-116, 72 h, read-out: LC50 (the source's name). The essentials: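 Human cancer cells given 72 h continuous drug exposure, growth measured by MTT assay; part of a preliminary five-line screen (colon HCT-116, HT29; breast MCF-7, MDA 468; non-small cell lung A549).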
Background: Tetrazolium dyes change colour on reduction, which living cells bring about.

The test system of the next test is ACHN. The test can be described thus: Growth inhibition of human ACHN cells after 72 hrs by MTT assay. Particulars: read-out: LC50 (the source's name). The class given is functional.
The nature of test [2]: Growth inhibition of human LOXIMV1 cells after 72 hrs by MTT assay. In kind it is functional. Particulars: LOX IMV1, 72 h, read-out: LC50 (the source's name).
The test system of a further test is BT-549. The test can be described thus: Growth inhibition of human BT549 cells after 72 hrs by MTT assay. Particulars: BT-549, 72 h, read-out: LC50 (the source's name). In kind it is functional.
Another test has as its system CAKI-1. The test can be described thus: Growth inhibition of human CAKI1 cells after 72 hrs by MTT assay. The class given is functional. Conditions: CAKI-1, 72 h, read-out: LC50 (the source's name).
For a further test, the system named is A498. The test can be described thus: Growth inhibition of human A498 cells after 72 hrs by MTT assay. The class given is functional. Particulars: A498, 72 h, read-out: LC50 (the source's name).
The test system of a further test is SK-MEL-5. In words: Growth inhibition of human SKMEL5 cells after 72 hrs by MTT assay. Particulars: SK-MEL-5, 72 h, read-out: LC50 (the source's name). In kind it is functional.

`O=C1C=CC(O)(c2cc3ccc(F)cc3n2S(=O)(=O)c2ccccc2)C=C1`: in test [1], it took 16 nM to inhibit growth by half (GI50) and the CC50 stood at 2240 nM.
With `CCOC(=O)Nc1ccc(S(=O)(=O)n2c(C3(O)C=CC(=O)C=C3)cc3ccccc32)cc1`, in test [1], the GI50 turned out to be 190 nM. Moreover, the CC50 amounted to 7580 nM in test [1], 295 nM in the test with HCT-116 and 600 nM with ACHN.
Regarding `COC(=O)CCc1ccc(S(=O)(=O)n2c(C3(O)C=CC(=O)C=C3)cc3ccc(F)cc32)cc1`, the GI50 in test [1] turned out to be 500 nM. Moreover, the CC50 stood at 10500 nM in test [1], 720 nM in the test on HCT-116, 810 nM in test [2] and 740 nM in the test on BT-549.
As for `O=C1C=CC(O)(c2cc3ccccc3n2S(=O)(=O)c2ccccc2)C=C1`, the GI50 in test [1] is 39 nM. The CC50 in test [1] turned out to be 2950 nM; in the test with HCT-116, 30 nM; in the test with CAKI-1, 50 nM.
In test [1], `O=C1C=CC(O)(c2cc3cnccc3n2S(=O)(=O)c2ccccc2)C=C1` showed a GI50 of 340 nM. The values for the CC50 (in test [1]; in the test with HCT-116; in the test on CAKI-1) were 13800 nM, 930 nM and 470 nM, respectively.
With `O=C1C=CC(O)(c2cc3ccc(F)cc3n2S(=O)(=O)c2ccc(CCC(=O)O)cc2)C=C1`, in test [1], halving of growth (GI50) required 2500 nM and the CC50 came out at 29500 nM.
In turn, `CN(C)c1cccc2c(S(=O)(=O)n3c(C4(O)C=CC(=O)C=C4)cc4ccccc43)cccc12` displayed a GI50 in test [1] of 190 nM. Also, the figures for the CC50 (in test [1]; in the test on ACHN; in the test on A498) were 13200 nM, 410 nM and 60 nM, respectively.
`Cc1ccc(S(=O)(=O)n2c(C3(O)C=CC(=O)C=C3)cc3ccncc32)cc1` yielded a 50% growth inhibitory concentration (GI50) in test [1] of 170 nM. Moreover, the CC50 was 5750 nM in test [1], under 10 nM with HCT-116, 50 nM in the test with ACHN and 60 nM in test [2].
As for `O=C1C=CC(O)(c2cc3ccccc3n2S(=O)(=O)c2cccnc2)C=C1`, in test [1], it took 410 nM to inhibit growth by half (GI50) and the CC50 amounted to 14100 nM. Also, the CC50 with HCT-116 came to 290 nM.
Turning to `Cc1ccc(S(=O)(=O)n2c(C3(O)C=CC(=O)C=C3)cc3ccccc32)cc1`, it took 110 nM to inhibit growth in test [1] by half (GI50). Besides, the CC50 is 7240 nM in test [1], under 10 nM with HCT-116, 40 nM in the test with ACHN and under 10 nM in test [2].
For `O=C1C=CC(O)(c2nc3ccccc3s2)C=C1`, in test [1], the GI50 was determined as 230 nM and the CC50 amounted to 3390 nM.
Take `COC(=O)CCc1ccc(S(=O)(=O)n2c(C3(O)C=CC(=O)C=C3)cc3ccccc32)cc1`: in test [1], the GI50 was determined as 680 nM. The figures for the CC50 (in test [1]; in the test on HCT-116; in the test on SK-MEL-5) were 22900 nM, 20 nM and 600 nM, respectively.
As for `O=C1C=CC(O)(c2cc3ccccc3n2S(=O)(=O)c2ccc(CCC(=O)O)cc2)C=C1`, in test [1], the GI50 amounted to 2340 nM and the CC50 came out at 23400 nM.

What is called GI50 is the concentration that inhibits growth by half.
